In brackets after ≈: the same amount, converted by molar mass.
Legend:
Candida albicans [1] = assay: Antifungal activity against Candida albicans isolate B311 expressing wild type 1,3-beta-glucan synthase grown on AM3 media after 48 hrs by EUCAST microdilution method; type: functional; details: isolate B311, 24 h, in the assay text read “24 hrs” for “48 hrs”
In short: (§1)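 EUCAST (AFST-EUCAST) broth microdilution with caspofungin at 0.015 to 8 μg/ml final, in AM3 with glucose added to 2% final. Final inoculum was 10⁵ yeast cells/ml, with microplates prepared in batches and stored at −20°C. Plates were incubated at 35°C in humid ambient air and read spectrophotometrically after shaking at 24 h and 48 h. MIC was ≥50% growth reduction versus drug-free well; 90% end point also read at both times.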

Candida albicans [2] = assay: Antifungal activity against Candida albicans isolate 1 expressing wild type 1,3-beta-glucan synthase grown on AM3 media after 48 hrs by EUCAST microdilution method; type: functional; details: isolate 1, 24 h, in the assay text read “24 hrs” for “48 hrs”; in short: as §1
Candida albicans [3] = assay: Antifungal activity against Candida albicans isolate 2 expressing wild type 1,3-beta-glucan synthase grown on AM3 media after 48 hrs by EUCAST microdilution method; type: functional; details: isolate 2, 24 h, in the assay text read “24 hrs” for “48 hrs”; in short: as §1
Candida albicans [4] = assay: Antifungal activity against Candida albicans isolate 15 expressing wild type 1,3-beta-glucan synthase grown on AM3 media after 48 hrs by EUCAST microdilution method; type: functional; details: isolate 15, 24 h, in the assay text read “24 hrs” for “48 hrs”; in short: as §1
Candida albicans [5] = assay: Antifungal activity against Candida albicans isolate 25 expressing wild type 1,3-beta-glucan synthase grown on AM3 media after 48 hrs by EUCAST microdilution method; type: functional; details: isolate 25, 24 h, in the assay text read “after 24 hrs” for “after 48 hrs”; in short: as §1
Candida albicans [6] = assay: Antifungal activity against Candida albicans isolate 4 expressing wild type 1,3-beta-glucan synthase grown on AM3 media after 48 hrs by EUCAST microdilution method; type: functional; details: isolate 4, 24 h, in the assay text read “after 24 hrs” for “after 48 hrs”; in short: as §1
Candida albicans [7] = assay: Antifungal activity against Candida albicans isolate 10 expressing wild type 1,3-beta-glucan synthase grown on AM3 media after 48 hrs by EUCAST microdilution method; type: functional; details: isolate 10, 24 h, in the assay text read “after 24 hrs” for “after 48 hrs”; in short: as §1
Candida albicans [8] = assay: Antifungal activity against Candida albicans isolate 14 expressing wild type 1,3-beta-glucan synthase grown on AM3 media after 48 hrs by EUCAST microdilution method; type: functional; details: isolate 14, 24 h, in the assay text read “after 24 hrs” for “after 48 hrs”; in short: as §1
Pichia kudriavzevii [9] = assay: Antifungal activity against Candida krusei ATCC 6258 expressing wild type 1,3-beta-glucan synthase grown on AM3 media after 48 hrs by EUCAST microdilution method; type: functional; details: ATCC 6258, 24 h, in the assay text read “after 24 hrs” for “after 48 hrs”; in short: as §1
Candida tropicalis [10] = assay: Antifungal activity against Candida tropicalis isolate 1 expressing wild type 1,3-beta-glucan synthase grown on AM3 media after 48 hrs by EUCAST microdilution method; type: functional; details: isolate 1, 24 h, in the assay text read “24 hrs” for “48 hrs”; in short: as §1
Candida albicans [11] = assay: Antifungal activity against Candida albicans isolate 1 expressing wild type 1,3-beta-glucan synthase grown on RPMI media after 24 hrs by EUCAST microdilution method; details: isolate 1, 24 h
Candida albicans [12] = assay: Antifungal activity against Candida albicans isolate 8 expressing wild type 1,3-beta-glucan synthase grown on RPMI media after 24 hrs by EUCAST microdilution method; details: isolate 8, 24 h
Candida albicans [13] = assay: Antifungal activity against Candida albicans isolate 9 expressing wild type 1,3-beta-glucan synthase grown on RPMI media after 24 hrs by EUCAST microdilution method; details: isolate 9, 24 h
Candida albicans [14] = assay: Antifungal activity against Candida albicans isolate 15 expressing wild type 1,3-beta-glucan synthase grown on RPMI media after 24 hrs by EUCAST microdilution method; details: isolate 15, 24 h
Candida albicans [15] = assay: Antifungal activity against Candida albicans isolate 16 expressing wild type 1,3-beta-glucan synthase grown on RPMI media after 24 hrs by EUCAST microdilution method; details: isolate 16, 24 h
Candida albicans [16] = assay: Antifungal activity against Candida albicans isolate 17 expressing wild type 1,3-beta-glucan synthase grown on RPMI media after 24 hrs by EUCAST microdilution method; details: isolate 17, 24 h
Candida tropicalis [17] = assay: Antifungal activity against Candida tropicalis isolate 1 expressing wild type 1,3-beta-glucan synthase grown on RPMI media after 24 hrs by EUCAST microdilution method; details: isolate 1, 24 h
Pichia kudriavzevii [18] = assay: Antifungal activity against Candida krusei isolate 1 harboring 1,3-beta-glucan synthase HS1 point mutant grown on AM3 media after 24 hrs by EUCAST microdilution method; details: isolate 1, 24 h
Candida albicans [19] = assay: Antifungal activity against Candida albicans isolate 19 harboring 1,3-beta-glucan synthase HS1 point mutant grown on AM3 media after 24 hrs by EUCAST microdilution method; details: isolate 19, 24 h
Candida albicans [20] = assay: Antifungal activity against Candida albicans isolate 21 harboring 1,3-beta-glucan synthase HS1 point mutant grown on AM3 media after 24 hrs by EUCAST microdilution method; details: isolate 21, 24 h
Candida albicans [21] = assay: Antifungal activity against Candida albicans isolate 23 harboring 1,3-beta-glucan synthase HS2 point mutant grown on AM3 media after 24 hrs by EUCAST microdilution method; details: isolate 23, 24 h
Candida albicans [22] = assay: Antifungal activity against Candida albicans isolate 24 harboring 1,3-beta-glucan synthase HS1 point mutant grown on AM3 media after 24 hrs by EUCAST microdilution method; details: isolate 24, 24 h
Candida albicans [23] = assay: Antifungal activity against Candida albicans isolate 19 harboring 1,3-beta-glucan synthase HS1 point mutant grown on RPMI media after 24 hrs by EUCAST microdilution method; details: isolate 19, 24 h
Candida albicans [24] = assay: Antifungal activity against Candida albicans isolate 20 harboring 1,3-beta-glucan synthase HS1 point mutant grown on RPMI media after 24 hrs by EUCAST microdilution method; details: isolate 20, 24 h
Candida albicans [25] = assay: Antifungal activity against Candida albicans isolate 22 harboring 1,3-beta-glucan synthase HS1 point mutant grown on RPMI media after 24 hrs by EUCAST microdilution method; details: isolate 22, 24 h
Candida albicans [26] = assay: Antifungal activity against Candida albicans isolate 24 harboring 1,3-beta-glucan synthase HS1 point mutant grown on RPMI media after 24 hrs by EUCAST microdilution method; details: isolate 24, 24 h
Candida tropicalis [27] = assay: Antifungal activity against Candida tropicalis isolate 2 harboring 1,3-beta-glucan synthase HS1 point mutant grown on RPMI media after 24 hrs by EUCAST microdilution method; details: isolate 2, 24 h

CC[C@H](C)C[C@H](C)CCCCCCCCC(=O)N[C@H]1C[C@@H](O)[C@@H](NCCN)NC(=O)[C@@H]2[C@@H](O)CCN2C(=O)[C@H]([C@H](O)CCN)NC(=O)[C@H]([C@H](O)[C@@H](O)c2ccc(O)cc2)NC(=O)[C@@H]2C[C@@H](O)CN2C(=O)[C@H]([C@@H](C)O)NC1=O [CASPOFUNGIN]
MIC (Candida albicans [1]): 0.06 µg/mL (≈ 0.0549 µM) | MIC (Candida albicans [2]): 0.03 µg/mL (≈ 0.0274 µM) | MIC (Candida albicans [3]): 0.03 µg/mL (≈ 0.0274 µM) | MIC (Candida albicans [4]): 0.03 µg/mL (≈ 0.0274 µM) | MIC (Candida albicans [5]): 0.03 µg/mL (≈ 0.0274 µM) | MIC (Candida albicans [6]): 0.03 µg/mL (≈ 0.0274 µM) | MIC (Candida albicans [7]): 0.06 µg/mL (≈ 0.0549 µM) | MIC (Candida albicans [8]): 0.03 µg/mL (≈ 0.0274 µM) | MIC (Pichia kudriavzevii [9]): 0.06 µg/mL (≈ 0.0549 µM) | MIC (Candida tropicalis [10]): 0.06 µg/mL (≈ 0.0549 µM) | MIC (Candida albicans [11]): 0.25 µg/mL (≈ 0.229 µM) | MIC (Candida albicans [12]): 0.5 µg/mL (≈ 0.457 µM) | MIC (Candida albicans [13]): 0.5 µg/mL (≈ 0.457 µM) | MIC (Candida albicans [14]): 0.25 µg/mL (≈ 0.229 µM) | MIC (Candida albicans [15]): 0.5 µg/mL (≈ 0.457 µM) | MIC (Candida albicans [16]): 0.5 µg/mL (≈ 0.457 µM) | MIC (Candida tropicalis [17]): 2 µg/mL (≈ 1.83 µM) | MIC (Pichia kudriavzevii [18]): 4 µg/mL (≈ 3.66 µM) | MIC (Candida albicans [19]): 0.5 µg/mL (≈ 0.457 µM) | MIC (Candida albicans [20]): 1 µg/mL (≈ 0.915 µM) | MIC (Candida albicans [21]): 0.5 µg/mL (≈ 0.457 µM) | MIC (Candida albicans [22]): 16 µg/mL (≈ 14.6 µM) | MIC (Candida albicans [23]): 1 µg/mL (≈ 0.915 µM) | MIC (Candida albicans [24]): 2 µg/mL (≈ 1.83 µM) | MIC (Candida albicans [25]): 2 µg/mL (≈ 1.83 µM) | MIC (Candida albicans [26]): 4 µg/mL (≈ 3.66 µM) | MIC (Candida tropicalis [27]): 2 µg/mL (≈ 1.83 µM)
